SUMO1 PPI mod = modulators of human SUMO1-mediated protein-protein interactions | SUMO1 binding to a labelled peptide, TR-FRET, 1 h | inhibition, % at 20 µM | hit rate 0.33% among 360,000 | AID 602429; in the data active = inhibition above about 37%
Target sequence (P63165 whole entry, looked up): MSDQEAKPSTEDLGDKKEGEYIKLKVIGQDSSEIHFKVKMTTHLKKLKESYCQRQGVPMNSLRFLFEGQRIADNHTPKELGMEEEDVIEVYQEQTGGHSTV
LMPTP block = blocks human LMPTP phosphatase. P24666. recombinant LMPTP-A, OMFP fluorogenic substrate, fluorescence intensity. inhibition, % at 20 µM. hit rate 0.22% among 360,000;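 active = compounds that cut the enzyme signal by at least half of the control window in the single-dose screen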;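 note: plate controls were DMSO wells with enzyme plus substrate for no effect and substrate without enzyme for full effect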
Target sequence (P24666 whole entry, looked up): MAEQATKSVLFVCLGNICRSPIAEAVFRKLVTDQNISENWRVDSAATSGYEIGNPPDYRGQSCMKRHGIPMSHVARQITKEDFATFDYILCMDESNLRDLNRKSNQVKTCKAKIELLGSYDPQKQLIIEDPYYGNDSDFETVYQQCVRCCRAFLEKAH
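Assay system: LMPTP-A phosphatase enzyme | Input: 0.625 nM enzyme | Also added: Fluorogenic phosphatase substrate OMFP at 400 µM final | Compound dosing: One test concentration per compound, 20 µM, with 3% DMSO overall | Schedule: 50 min enzyme reaction at room temperature, protected from light | Signal: Fluorescence intensity | Benchmarks: no-enzyme and uninhibited controls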
DNMT1 inh = blocks human DNA methyltransferase DNMT1; DNMT1 molecular beacon, Hinp1I cleavage, fluorescence; inhibition (reported as % activation of signal), % at 10 µM; hit rate 0.83% among 360,000; AID 588458; in the data active = inhibition above about 50%
Scp1 inh = blocks human Scp-1 phosphatase activity. Q9GZU7. Recombinant Scp1, phosphopeptide, malachite green phosphate absorbance. inhibition, % at 20 µM. hit rate 0.88% among 340,000. AID 493091;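 active = inhibition above about 50% at 20 µM, limit read from the data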;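 note: plate controls were DMSO wells with enzyme for no effect and wells lacking enzyme for full effect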
Target sequence (Q9GZU7 76-261 limits assumed): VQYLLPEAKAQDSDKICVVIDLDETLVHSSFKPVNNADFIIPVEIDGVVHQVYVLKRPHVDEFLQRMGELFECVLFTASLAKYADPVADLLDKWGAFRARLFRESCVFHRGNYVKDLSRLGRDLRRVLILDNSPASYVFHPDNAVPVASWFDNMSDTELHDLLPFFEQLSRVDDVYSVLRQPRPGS
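System: SCP-1 catalytic domain; Reagent: Phospho 17-mer peptide substrate; Doses: one concentration, 20 µM, with 1.0% DMSO; Incubation: 45 min room-temperature reaction, 5 min colour, 30 min stabiliser; Signal: Phosphate-binding colour reagent, absorbance read at 630 nm.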
STEP block = blocks human striatal-enriched tyrosine phosphatase; recombinant STEP, OMFP fluorogenic substrate, fluorescence; inhibition, % at 20 µM; hit rate 0.25% among 360,000;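 active = inhibition at 20 µM, scaled per plate between control wells, above about 37%, limit read from the data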;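 note: 0% = DMSO with enzyme and substrate and 100% = substrate only without enzyme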
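Assay system: isolated STEP enzyme / Timing: 20 min at room temperature, dark / Doses: 20 µM, 1% DMSO / Technique: fluorescence intensity, excitation 480 nm, emission 540 nm / Reagent: fluorogenic phosphatase substrate OMFP at 25 µM final / Measure: percent inhibition scaled to no-enzyme and uninhibited-enzyme controls, plate-pattern corrected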
Scp1 confirm = confirmation of human Scp-1 phosphatase inhibitors | inhibition, % at 20 µM | recombinant SCP-1 catalytic domain, phosphate release, malachite green absorbance | shares compounds with Scp1 inh | AID 540281 | hit rate 61% among 2,500;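 note: plate controls were DMSO with enzyme for no effect and buffer wells lacking enzyme for full effect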
Scp-1 MG ctr = colorimetric interference in Scp-1 counter-screen; AID 540313; 2,500 tested, under 10 active; Colorimetric interference counterscreen, malachite green absorbance 630 nm; apparent inhibition (interference), % at 20 µM; shares compounds with Scp1 inh;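 note: compounds added after enzyme reaction finished so only phosphate colour detection is probed; plate controls were DMSO wells with completed Scp-1 reaction for no effect and substrate wells lacking enzyme for full effect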
Scp-1 Tm shift = Scp-1 (human) binding by thermal shift; shares compounds with Scp1 inh; Recombinant SCP1, Sypro Orange thermal shift Tm; thermal shift relative to vanadate control, % at 40 µM; hit rate 25% among 1,500; AID 540329;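 active = substances whose mean melting-temperature shift, as a percentage of the reference inhibitor's shift, reaches about 5.3%, limit read from the data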;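 note: 0% = Tm of DMSO wells and 100% = Tm with sodium orthovanadate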
Starred values were filed as active, the others as inactive; . = no result shown. Rows were chosen to be rich in hits. Some 1.7% of all compounds tested hit in one or more screens of this group.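 Rule for the calls, unless noted: active = inhibition of at least 30% at 20 µM; inactive = the rest.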

SMILES	SUMO1 PPI mod	LMPTP block	DNMT1 inh	Scp1 inh	STEP block	Scp1 confirm	Scp-1 MG ctr	others
CC(C)NC(=O)Nc1ccc2c(c1)C(=O)N([C@H](C)CO)C[C@H](C)[C@@H](CN(C)C(=O)NC(C)C)O2	3	0	-3	56*	1	19	1
COCc1nnc(NS(=O)(=O)c2c(C)cc(C)cc2C)s1	-1	-2	0	-2	-3	.	.
Cc1ccc(CC(=O)N/N=C/c2ccc(OC(=O)c3ccc([N+](=O)[O-])cc3)cc2)cc1	-6	15	41	61*	3	42*	-7	Scp-1 Tm shift=-4
CC1=C(C(=O)Nc2ccc(CC(=O)NCc3ccccc3C)cc2)SCCO1	4	0	-1	-6	2	.	.
CCOC(=O)Cc1csc(NC(=O)Cc2ccc(Br)cc2)n1	-2	0	-2	54*	-1	-23	-19
Nc1ccc(-c2ccc(N)c(C(=O)O)c2)cc1C(=O)O	8	1	19	55*	1	-5	-16
COc1ccc(Cl)cc1NC(=O)CCS(=O)(=O)c1ccc(C)cc1	7	0	-5	-6	-2	.	.
CC[N+](CC)(CC)CC(=O)Nc1ccc(SC(F)F)cc1	-2	-1	-1	60*	-3	-10	-1
NC(=O)C(CC(=O)O)NC(=O)[C@@H]1CCCNc2c(I)cc([N+](=O)[O-])cc2C(=O)N[C@@H](CO)C(=O)N[C@@H](Cc2ccc(O)cc2)C(=O)N1 (some centres undefined)	-7	0	10	62*	3	43*	-13	Scp-1 Tm shift=9.8*
CC(=O)NC(Cc1c[nH]c2ccccc12)C(=O)NCc1ccco1 (centres undefined)	6	-1	2	-1	1	.	.
CC(=O)Nc1ccc(NC(=O)CSc2ccc(-c3ccco3)nn2)cc1	5	3	-3	51*	2	14	-23
CC(C)N(C)CCOC(=O)c1ccccc1Cl	-4	-3	5	-4	-4	.	.
CCCN(CC(=O)Nc1ccc(Cl)cc1Cl)C(=O)CC(NC(C)=O)c1ccccc1 (centres undefined)	-6	1	-2	-1	0	.	.
O=[N+]([O-])c1ccc(Cl)c2c1C1C=CCC1C(c1ccccn1)N2 (centres undefined)	17	14	51*	-3	4	.	.
CC(C)Oc1ccc(CNS(=O)(=O)c2csc(C(N)=O)c2)cc1	9	-1	1	2	3	-10	-13
COc1ccc(CSCC(=O)N/N=C/c2ccc(OCC(=O)N3CCCCC3)cc2)cc1	-5	-1	0	6	0	.	.
COc1ccc(S(=O)(=O)N2CCC3CC2c2cc(-c4ccc5c(c4)OCO5)ccc23)cc1 (centres undefined)	1	2	14	.	-1	.	.
CC(CCc1ccccc1)NC(=O)CCNS(=O)(=O)c1ccccc1 (centres undefined)	3	0	-1	-3	2	.	.
CCOc1cc(Br)c(Br)c(C=Nc2ccc(NC(C)=O)cc2)c1O	-7	7	8	75*	13	72*	-14	Scp-1 Tm shift=2
CC1CCCC(C)N1c1nnc(NC(=O)Cn2c(=O)oc3ccccc32)s1 (centres undefined)	3	0	2	95*	0	1	-9
CCCCN(C)CCNC(=O)CCn1nc(-c2ccc(C)cc2)ccc1=O	-5	-1	-2	-9	1	.	.
Cc1ccc(C2C(C(=O)O)c3ccccc3C(=O)N2C)o1 (centres undefined)	-2	-1	-1	-11	-2	.	.
O=c1/c(=C/c2ccco2)sc2nc(-c3ccccc3Br)nn12	18	3	23	16	3	.	.
O=C(O)c1cc(S(=O)(=O)N2CCN(S(=O)(=O)c3ccc4ccccc4c3)CC2)ccc1Br	8	1	34	59*	8	63*	-16	Scp-1 Tm shift=8.7*
Cc1ccc(Cl)cc1N1CCN(c2cccc[n+]2C)CC1	1	0	9	99*	-2	-4	-8
